Test results reported in ChEMBL document CHEMBL5150021, “Identification of 5-(Aryl/Heteroaryl)amino-4-quinolones as Potent Membrane-Disrupting Agents to Combat Antibiotic-Resistant Gram-Positive Bacteria” (J Med Chem, 2022).
Values after ≈ are worked out from the molar mass of the structure shown.

Legend:
[1] = Cytotoxicity against sheep erythrocytes assessed as reduction in cell viability; type: toxicity, cell-based, Ovis aries, Erythrocyte
In short: (§1)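 4% sheep erythrocytes mixed 1:1 with twofold serial compound dilutions in PBS, incubated stationary 1 h at 37 °C, then centrifuged at 500g for 5 min. Supernatant A540 is measured and percent hemolysis is calculated relative to DMSO vehicle (0%) and Triton X-100 (100%). Triplicate, mean ± SD.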

[2] = Therapeutic index, ratio of CC50 for Cytotoxicity against sheep erythrocytes to MIC for antibacterial activity against methicillin resistant Staphylococcus aureus FPR3757; type: toxicity
In short: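 Ratio of erythrocyte CC50 to MRSA FPR3757 MIC. For hemolysis, 4% washed sheep erythrocytes were mixed 1:1 with twofold compound dilutions in PBS and incubated 1 h at 37 °C. Supernatant A540 was read after centrifugation and normalized between DMSO and Triton X-100 (100% lysis). Triplicates. Highest concentration tested: 32 μg/mL.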

Erythrocyte = test: Hemolytic activity in sheep erythrocytes at 32 ug/ml incubated for 1 hr; type: toxicity, cell-based, Ovis aries; conditions: dose 32 µg/ml; in short: as §1
Staphylococcus aureus = test: Antibacterial activity against methicillin resistant Staphylococcus aureus FPR3757 assessed as inhibition of bacterial growth incubated for 24 hrs by CLSI based method; type: functional; conditions: read-out: MIC100
In short: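 It was mixed 1:1 with twofold serial compound dilutions and incubated stationary at 37 °C for 24 h. MIC was the lowest concentration giving complete inhibition of observable growth, with an oxacillin control.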

SMILES | CC50 [1] [µg/mL] | selectivity ratio [2] | Activity (Erythrocyte) | MIC (Staphylococcus aureus) [µg/mL]
O=c1cc(C(F)(F)F)[nH]c2cc(C(F)(F)F)cc(Nc3ccc(Cl)c(Cl)c3)c12 | > 32 | > 500 | Non-Toxic | < 0.0625
O[C@H]1C[C@H]2CC[C@@H](C1)N2c1cc(C(F)(F)F)nc2cc(C(F)(F)F)ccc12 |  |  |  | > 32
FC(F)(F)c1ccc2c(Nc3ccc(N4CCOCC4)cc3)cc(C(F)(F)F)nc2c1 |  |  |  | > 16
O=c1cc(C(F)(F)F)[nH]c2cc(F)cc(Nc3ccc(C(F)(F)F)cn3)c12 |  |  | Non-Toxic | 1 (≈ 2.56 µM)
Fc1cc2nc(C(F)(F)F)cc(Nc3ccc(C(F)(F)F)cn3)c2cc1F |  |  | Toxic | 0.25 (≈ 0.636 µM)
Fc1cccc(Nc2cc(C(F)(F)F)nc3cc(C(F)(F)F)ccc23)c1 |  |  |  | 4 (≈ 10.7 µM)
CCc1ccc2c(O)cc(C(F)(F)F)nc2c1 |  |  |  | 640 (≈ 2650 µM)
FC(F)(F)c1ccc2c(Nc3nccs3)cc(C(F)(F)F)nc2c1 |  |  |  | 1 (≈ 2.75 µM)
OCc1cccc(Nc2cc(C(F)(F)F)nc3cc(C(F)(F)F)ccc23)c1 |  |  |  | > 16
FC(F)(F)c1ccc(Nc2cc(C(F)(F)F)nc3c(C(F)(F)F)cccc23)nc1 |  |  |  | 0.5 (≈ 1.18 µM)
FC(F)(F)c1ccc(Nc2cc(N3CCNCC3)nc3cc(C(F)(F)F)ccc23)nc1 |  |  |  | 0.5 (≈ 1.13 µM)
FC(F)(F)c1ccc2c(Nc3ccc4c(c3)OCO4)cc(C(F)(F)F)nc2c1 |  |  |  | > 4
